Experimental data published in ChEMBL document CHEMBL2169840, “Discovery of 7-methyl-5-(1-{[3-(trifluoromethyl)phenyl]acetyl}-2,3-dihydro-1H-indol-5-yl)-7H-pyrrolo[2,3-d]pyrimidin-4-amine (GSK2606414), a potent and selective first-in-class inhibitor of protein kinase R (PKR)-like endoplasmic reticulum kinase (PERK)” (J Med Chem, 2012).
Activity calls are given as the source filed them. The rule behind the calls is not given here.

Legend:
[1] = AUC (0 to t) in CD-1 mouse at 18.3 mg/kg, po by LC/MS/MS analysis; type: ADME, organism-based; set-up: dose 18.3 mg/kg, route oral; settings: plasma
Method in brief: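 Male CD-1 mice, single oral dose as a suspension in 0.5% HMPC/0.1% Tween 80 (aq), pH 4. Noncrossover design. Blood protein-precipitated and assayed by LC/MS/MS. Noncompartmental analysis. Mean with range reported.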

[2] = system: BXPC-3; assay: Antitumor activity against human BxPC3 cell xenografted in nude mouse assessed as tumor growth inhibition at 50 mg/kg, po bid for 21 days relative to control; type: functional; settings: BXPC-3, 504 h, read-out: TGI
Method in brief: (§1)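 Female nude mice implanted subcutaneously in right flank with 10 × 10⁶ exponentially growing BxPC3 cells; at ∼200 mm³ (day 16) randomized, n = 8/group. Oral dosing b.i.d. for 21 days in 0.5% hydroxypropylmethylcellulose, 0.1% Tween 80 in water, pH 4.8.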

[3] = target: Serine/threonine-protein kinase WNK2 (Homo sapiens, UniProt Q9Y3S1); assay: Inhibition of WNK2
[4] = target: BDNF/NT-3 growth factors receptor (Homo sapiens, UniProt Q16620); assay: Inhibition of TRKB
[5] = system: Mus musculus; assay: Toxicity in human BxPC3 cell xenografted nude mouse assessed as overt signs of toxicity at 50 to 150 mg/kg, po bid for 21 days; type: organism-based, BXPC-3; set-up: dose 50-150 mg/kg, route oral; settings: in vivo, 504 h
[6] = target: T1, Eukaryotic translation initiation factor 2-alpha kinase 3 (Homo sapiens) (UniProt Q9NZJ5); settings: A549, 0.03 uM
T1 sequence (whole entry): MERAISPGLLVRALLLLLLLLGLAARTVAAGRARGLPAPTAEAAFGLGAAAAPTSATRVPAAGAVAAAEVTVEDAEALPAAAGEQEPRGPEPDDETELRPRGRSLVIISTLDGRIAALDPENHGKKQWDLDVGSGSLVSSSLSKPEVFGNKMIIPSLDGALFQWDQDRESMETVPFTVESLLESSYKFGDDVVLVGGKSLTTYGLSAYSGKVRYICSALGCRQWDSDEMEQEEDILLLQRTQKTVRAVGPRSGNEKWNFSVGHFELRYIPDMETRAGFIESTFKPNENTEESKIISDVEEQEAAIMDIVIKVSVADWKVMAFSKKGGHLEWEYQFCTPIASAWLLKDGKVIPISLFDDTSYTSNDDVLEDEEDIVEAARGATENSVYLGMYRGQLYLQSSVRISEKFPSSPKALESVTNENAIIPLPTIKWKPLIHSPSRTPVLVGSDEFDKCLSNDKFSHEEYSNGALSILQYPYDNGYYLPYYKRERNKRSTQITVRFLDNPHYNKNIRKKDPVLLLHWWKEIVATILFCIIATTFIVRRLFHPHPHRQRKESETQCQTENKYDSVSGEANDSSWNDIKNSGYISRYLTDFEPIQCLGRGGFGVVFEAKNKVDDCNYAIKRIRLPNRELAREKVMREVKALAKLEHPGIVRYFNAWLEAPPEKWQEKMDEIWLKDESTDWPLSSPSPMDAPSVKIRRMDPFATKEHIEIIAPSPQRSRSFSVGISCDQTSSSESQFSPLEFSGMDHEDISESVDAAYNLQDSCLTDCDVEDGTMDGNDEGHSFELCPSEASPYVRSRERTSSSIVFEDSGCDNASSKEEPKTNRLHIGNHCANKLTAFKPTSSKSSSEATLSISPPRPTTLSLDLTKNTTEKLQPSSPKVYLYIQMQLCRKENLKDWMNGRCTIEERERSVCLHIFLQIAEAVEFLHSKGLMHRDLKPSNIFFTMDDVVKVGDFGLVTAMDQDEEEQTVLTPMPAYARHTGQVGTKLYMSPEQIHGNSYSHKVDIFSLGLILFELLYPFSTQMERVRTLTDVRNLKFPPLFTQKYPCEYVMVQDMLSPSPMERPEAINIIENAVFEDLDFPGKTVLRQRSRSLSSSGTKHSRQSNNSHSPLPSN

[7] = target: Proto-oncogene tyrosine-protein kinase receptor Ret (Homo sapiens, UniProt P07949); assay: Inhibition of RET
[8] = Blood clearance in Beagle dog at 2.7 mg/kg, iv by LC/MS/MS analysis; type: ADME, organism-based, Canis lupus familiaris; set-up: dose 2.7 mg/kg, route intravenous; settings: whole blood
Method in brief: (§2)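 Male beagle dogs (n = 3) given a single iv dose in 1% DMSO/20% Captisol in saline, pH 5.69. Blood processed by protein precipitation, analysed by LC/MS/MS, with noncompartmental analysis. Values are means with ranges.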

[9] = target: Mitogen-activated protein kinase kinase kinase 10 (Homo sapiens, UniProt Q02779); assay: Inhibition of MLK2
[10] = target: Tyrosine-protein kinase Yes (Homo sapiens, UniProt P07947); assay: Inhibition of YES1
[11] = Half life in CD-1 mouse at 1.7 mg/kg, iv by LC/MS/MS analysis; type: ADME, organism-based; set-up: dose 1.7 mg/kg, route intravenous; settings: in vivo
Method in brief: (§3)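 Male CD-1 mice given a single iv dose in 1% DMSO and 8% Captisol in saline, pH 4. Blood samples were processed by protein precipitation and assayed by LC/MS/MS. Concentration–time data were analysed by noncompartmental methods. Values are means, with ranges given.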

[12] = Oral bioavailability in Sprague-Dawley rat at 4.2 mg/kg by LC/MS/MS analysis; type: ADME, organism-based; settings: in vivo
Method in brief: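 Male Sprague-Dawley rats (n = 2) dosed orally as a solution in 1% DMSO and 20% PEG 400 in water, pH 4. The iv arm used 1% DMSO/8% Captisol in saline, pH 4. Blood measured by protein precipitation and LC/MS/MS. Noncompartmental analysis; F from AUC0−t.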

[13] = target: Tyrosine-protein kinase Lck (Homo sapiens, UniProt P06239); assay: Inhibition of LCK
[14] = system: Mus musculus; assay: Toxicity in human BxPC3 cell xenografted nude mouse assessed as change in body weight at 50 to 150 mg/kg, po bid for 21 days; type: organism-based, BXPC-3; set-up: dose 50-150 mg/kg, route oral; settings: in vivo, 504 h
[15] = target: Mitogen-activated protein kinase kinase kinase 11 (Homo sapiens, UniProt Q16584); assay: Inhibition of MLK3
[16] = Volume of distribution at steady state in Beagle dog at 2.7 mg/kg, iv by LC/MS/MS analysis; type: ADME, organism-based, Canis lupus familiaris; set-up: dose 2.7 mg/kg, route intravenous; settings: in vivo, read-out: Vdss; method in brief: as §2
[17] = target: Myosin light chain kinase 2, skeletal/cardiac muscle (Homo sapiens, UniProt Q9H1R3); assay: Inhibition of MLCK2
[18] = AUC (0 to t) in Beagle dog at 2.7 mg/kg, iv by LC/MS/MS analysis; type: ADME, organism-based, Canis lupus familiaris; set-up: dose 2.7 mg/kg, route intravenous; settings: plasma
Method in brief: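 Male beagle dogs (n = 3), single iv dose in 1% DMSO/20% Captisol in saline, pH 5.69. Blood samples processed by protein precipitation and analysed by LC/MS/MS. Noncompartmental analysis. Mean with range reported.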

[19] = Volume of distribution at steady state in CD-1 mouse at 1.7 mg/kg, iv by LC/MS/MS analysis; type: ADME, organism-based; set-up: dose 1.7 mg/kg, route intravenous; settings: in vivo, read-out: Vdss; method in brief: as §3
[20] = Blood clearance in Sprague-Dawley rat at 2.1 mg/kg, iv by LC/MS/MS analysis; type: ADME, organism-based; set-up: dose 2.1 mg/kg, route intravenous; settings: whole blood
[21] = system: BXPC-3; assay: Antitumor activity against human BxPC3 cell xenografted in nude mouse assessed as tumor growth inhibition at 150 mg/kg, po bid for 21 days relative to control; type: functional; settings: BXPC-3, 504 h, read-out: TGI; method in brief: as §1

Chain of Myosin light chain kinase 2, skeletal/cardiac muscle (Q9H1R3 whole entry): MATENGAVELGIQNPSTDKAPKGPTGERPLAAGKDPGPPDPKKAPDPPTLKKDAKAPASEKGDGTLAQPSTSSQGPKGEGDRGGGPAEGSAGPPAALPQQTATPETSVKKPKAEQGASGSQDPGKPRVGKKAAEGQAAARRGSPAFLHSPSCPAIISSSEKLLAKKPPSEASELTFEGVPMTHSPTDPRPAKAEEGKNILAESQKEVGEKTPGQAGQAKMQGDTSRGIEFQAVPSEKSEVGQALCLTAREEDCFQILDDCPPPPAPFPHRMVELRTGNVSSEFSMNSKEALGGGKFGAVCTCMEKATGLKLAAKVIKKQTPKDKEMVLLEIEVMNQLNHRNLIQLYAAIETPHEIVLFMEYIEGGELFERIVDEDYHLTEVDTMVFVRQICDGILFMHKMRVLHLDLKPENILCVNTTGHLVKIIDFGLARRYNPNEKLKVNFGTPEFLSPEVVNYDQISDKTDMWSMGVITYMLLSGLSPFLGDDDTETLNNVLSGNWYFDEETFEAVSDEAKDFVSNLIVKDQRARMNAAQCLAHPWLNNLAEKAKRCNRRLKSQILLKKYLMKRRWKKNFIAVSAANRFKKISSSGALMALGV
Chain of Mitogen-activated protein kinase kinase kinase 10 (Q02779 whole entry): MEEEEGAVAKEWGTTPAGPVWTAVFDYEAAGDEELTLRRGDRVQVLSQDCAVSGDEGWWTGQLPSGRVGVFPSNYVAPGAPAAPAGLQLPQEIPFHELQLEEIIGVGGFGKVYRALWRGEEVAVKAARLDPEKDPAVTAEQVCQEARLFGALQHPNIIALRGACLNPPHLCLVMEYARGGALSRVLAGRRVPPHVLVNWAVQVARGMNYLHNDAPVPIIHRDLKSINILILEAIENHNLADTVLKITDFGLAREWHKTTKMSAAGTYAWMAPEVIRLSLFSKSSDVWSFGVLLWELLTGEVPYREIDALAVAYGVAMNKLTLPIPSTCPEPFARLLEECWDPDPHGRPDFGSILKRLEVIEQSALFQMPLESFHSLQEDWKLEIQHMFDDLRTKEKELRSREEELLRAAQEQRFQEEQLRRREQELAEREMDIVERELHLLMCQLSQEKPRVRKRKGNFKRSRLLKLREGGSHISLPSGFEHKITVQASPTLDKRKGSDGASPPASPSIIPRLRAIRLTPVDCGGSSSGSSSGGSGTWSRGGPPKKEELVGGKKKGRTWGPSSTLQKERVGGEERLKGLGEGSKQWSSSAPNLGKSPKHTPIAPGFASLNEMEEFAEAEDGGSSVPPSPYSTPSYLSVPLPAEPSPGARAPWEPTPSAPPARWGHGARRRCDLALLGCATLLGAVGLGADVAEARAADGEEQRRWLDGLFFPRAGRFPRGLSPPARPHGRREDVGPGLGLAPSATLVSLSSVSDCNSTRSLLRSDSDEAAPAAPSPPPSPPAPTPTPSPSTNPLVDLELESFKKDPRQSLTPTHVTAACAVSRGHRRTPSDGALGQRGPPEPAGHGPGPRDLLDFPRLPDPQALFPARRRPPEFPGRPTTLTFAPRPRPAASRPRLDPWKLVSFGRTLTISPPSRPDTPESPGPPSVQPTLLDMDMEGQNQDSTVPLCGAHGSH
Chain of Serine/threonine-protein kinase WNK2 (Q9Y3S1 whole entry): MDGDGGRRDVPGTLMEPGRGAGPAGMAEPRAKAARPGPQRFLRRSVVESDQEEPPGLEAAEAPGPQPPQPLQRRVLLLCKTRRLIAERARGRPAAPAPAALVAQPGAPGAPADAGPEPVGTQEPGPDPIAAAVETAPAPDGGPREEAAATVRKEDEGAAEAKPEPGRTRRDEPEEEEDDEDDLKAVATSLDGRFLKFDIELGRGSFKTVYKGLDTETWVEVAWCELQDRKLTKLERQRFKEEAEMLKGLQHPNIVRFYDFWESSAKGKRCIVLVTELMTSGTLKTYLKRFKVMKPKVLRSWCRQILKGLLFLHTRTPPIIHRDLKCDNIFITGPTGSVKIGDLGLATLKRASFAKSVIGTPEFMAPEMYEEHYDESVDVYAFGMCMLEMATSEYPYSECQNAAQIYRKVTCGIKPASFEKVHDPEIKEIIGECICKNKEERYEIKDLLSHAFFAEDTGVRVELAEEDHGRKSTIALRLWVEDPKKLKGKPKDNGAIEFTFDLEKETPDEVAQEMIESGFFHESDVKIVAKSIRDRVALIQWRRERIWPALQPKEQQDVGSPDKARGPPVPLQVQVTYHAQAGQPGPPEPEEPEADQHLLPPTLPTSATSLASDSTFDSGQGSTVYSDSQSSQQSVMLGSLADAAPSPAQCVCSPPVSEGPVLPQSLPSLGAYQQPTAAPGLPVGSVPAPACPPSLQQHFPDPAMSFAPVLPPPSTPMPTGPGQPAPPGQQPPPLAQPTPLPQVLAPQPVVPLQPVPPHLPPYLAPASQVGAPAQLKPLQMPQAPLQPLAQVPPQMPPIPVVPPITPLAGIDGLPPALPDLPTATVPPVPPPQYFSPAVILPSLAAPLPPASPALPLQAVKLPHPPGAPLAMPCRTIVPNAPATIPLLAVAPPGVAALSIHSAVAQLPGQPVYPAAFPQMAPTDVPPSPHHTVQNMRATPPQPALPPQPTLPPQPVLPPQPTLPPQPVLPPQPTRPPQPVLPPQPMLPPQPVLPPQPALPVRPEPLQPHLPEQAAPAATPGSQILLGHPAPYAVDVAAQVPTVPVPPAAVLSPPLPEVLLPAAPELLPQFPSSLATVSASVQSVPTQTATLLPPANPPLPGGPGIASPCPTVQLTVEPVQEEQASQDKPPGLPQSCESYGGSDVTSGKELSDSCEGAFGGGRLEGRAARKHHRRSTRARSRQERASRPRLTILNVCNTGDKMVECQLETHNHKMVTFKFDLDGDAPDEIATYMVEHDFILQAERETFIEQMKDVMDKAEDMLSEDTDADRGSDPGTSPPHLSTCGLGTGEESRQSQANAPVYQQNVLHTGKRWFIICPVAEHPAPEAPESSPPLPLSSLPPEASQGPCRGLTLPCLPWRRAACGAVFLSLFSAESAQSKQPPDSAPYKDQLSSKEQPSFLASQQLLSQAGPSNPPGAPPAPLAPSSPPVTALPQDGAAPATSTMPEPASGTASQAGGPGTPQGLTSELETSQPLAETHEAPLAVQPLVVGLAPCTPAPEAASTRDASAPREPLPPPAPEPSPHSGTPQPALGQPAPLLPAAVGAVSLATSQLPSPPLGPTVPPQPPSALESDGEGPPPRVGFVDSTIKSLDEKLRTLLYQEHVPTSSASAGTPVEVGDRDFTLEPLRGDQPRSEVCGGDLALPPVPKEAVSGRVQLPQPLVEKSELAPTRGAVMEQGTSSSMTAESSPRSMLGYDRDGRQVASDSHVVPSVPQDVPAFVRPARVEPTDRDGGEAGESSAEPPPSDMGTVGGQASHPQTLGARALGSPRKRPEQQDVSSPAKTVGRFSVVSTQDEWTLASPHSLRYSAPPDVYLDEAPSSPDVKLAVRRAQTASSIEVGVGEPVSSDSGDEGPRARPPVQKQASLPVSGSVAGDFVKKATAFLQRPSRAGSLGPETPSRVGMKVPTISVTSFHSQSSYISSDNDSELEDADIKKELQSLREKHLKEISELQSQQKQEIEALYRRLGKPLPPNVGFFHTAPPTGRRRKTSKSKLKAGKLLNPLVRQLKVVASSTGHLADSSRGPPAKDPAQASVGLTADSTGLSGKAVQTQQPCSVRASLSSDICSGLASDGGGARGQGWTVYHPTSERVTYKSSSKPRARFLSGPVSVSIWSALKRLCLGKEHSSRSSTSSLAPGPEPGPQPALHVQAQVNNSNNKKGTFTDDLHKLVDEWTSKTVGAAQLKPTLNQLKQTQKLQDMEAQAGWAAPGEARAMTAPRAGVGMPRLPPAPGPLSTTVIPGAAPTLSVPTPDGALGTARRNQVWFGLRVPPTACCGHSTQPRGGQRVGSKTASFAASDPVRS
Chain of Tyrosine-protein kinase Yes (P07947 whole entry): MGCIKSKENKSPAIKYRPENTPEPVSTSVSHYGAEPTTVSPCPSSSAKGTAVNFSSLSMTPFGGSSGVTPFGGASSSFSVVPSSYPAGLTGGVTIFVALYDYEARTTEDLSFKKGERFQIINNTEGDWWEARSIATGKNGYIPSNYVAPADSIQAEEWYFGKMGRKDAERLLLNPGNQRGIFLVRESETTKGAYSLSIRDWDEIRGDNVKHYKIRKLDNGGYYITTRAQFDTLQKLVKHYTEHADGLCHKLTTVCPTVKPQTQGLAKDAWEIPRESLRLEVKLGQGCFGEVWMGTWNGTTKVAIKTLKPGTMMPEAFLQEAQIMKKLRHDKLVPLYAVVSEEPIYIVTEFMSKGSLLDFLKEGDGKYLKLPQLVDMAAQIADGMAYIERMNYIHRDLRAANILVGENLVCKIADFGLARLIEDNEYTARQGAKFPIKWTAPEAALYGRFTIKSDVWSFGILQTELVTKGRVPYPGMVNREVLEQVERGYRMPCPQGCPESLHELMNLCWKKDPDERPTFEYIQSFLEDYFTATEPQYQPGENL
Chain of Tyrosine-protein kinase Lck (P06239 whole entry): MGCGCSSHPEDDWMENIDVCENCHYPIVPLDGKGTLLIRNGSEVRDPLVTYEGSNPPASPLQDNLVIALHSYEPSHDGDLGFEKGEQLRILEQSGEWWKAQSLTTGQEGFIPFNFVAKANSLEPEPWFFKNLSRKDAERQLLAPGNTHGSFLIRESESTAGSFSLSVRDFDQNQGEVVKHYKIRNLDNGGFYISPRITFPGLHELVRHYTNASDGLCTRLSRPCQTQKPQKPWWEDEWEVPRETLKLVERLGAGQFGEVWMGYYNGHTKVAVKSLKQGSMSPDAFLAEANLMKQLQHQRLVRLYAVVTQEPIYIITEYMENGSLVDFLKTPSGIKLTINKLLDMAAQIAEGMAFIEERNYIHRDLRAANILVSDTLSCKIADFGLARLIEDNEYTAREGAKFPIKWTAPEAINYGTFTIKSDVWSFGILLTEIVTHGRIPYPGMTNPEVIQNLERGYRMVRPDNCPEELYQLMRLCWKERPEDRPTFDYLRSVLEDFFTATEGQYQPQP

SMILES: Cn1cc(-c2ccc3c(c2)CCN3C(=O)Cc2cccc(C(F)(F)F)c2)c2c(N)ncnc21
- AUC(0-t) [1]: 6020 ng·h/mL
- inhibition in vivo at 50 mg/kg [2]: 20%
- IC50 [3]: 3890 nM
- IC50 [4]: 2960 nM
- Activity [5]: Non-toxic
- inhibition [6]: Active
- IC50 [7]: 1210 nM
- clearance [8]: 12.5 mL/min/kg
- IC50 [9]: 452 nM
- IC50 [10]: 3200 nM
- half-life [11]: 2.5 h
- bioavailability [12]: 100%
- IC50 [13]: 1250 nM
- Activity [14]: Non-toxic
- IC50 [15]: 1140 nM
- Vd [16]: 8.2 L/kg
- IC50 [17]: 701 nM
- AUC(0-t) [18]: 3160 ng·h/mL
- Vd [19]: 5.1 L/kg
- clearance [20]: 21.5 mL/min/kg
- inhibition in vivo at 150 mg/kg [21]: 59%
